Test results taken from the M2OR odorant receptor database.

What follows are compounds tested against T1, OR2J2 (Homo sapiens) (UniProt O76002). Conditions: stereoisomer not certain.
T1 sequence (whole entry): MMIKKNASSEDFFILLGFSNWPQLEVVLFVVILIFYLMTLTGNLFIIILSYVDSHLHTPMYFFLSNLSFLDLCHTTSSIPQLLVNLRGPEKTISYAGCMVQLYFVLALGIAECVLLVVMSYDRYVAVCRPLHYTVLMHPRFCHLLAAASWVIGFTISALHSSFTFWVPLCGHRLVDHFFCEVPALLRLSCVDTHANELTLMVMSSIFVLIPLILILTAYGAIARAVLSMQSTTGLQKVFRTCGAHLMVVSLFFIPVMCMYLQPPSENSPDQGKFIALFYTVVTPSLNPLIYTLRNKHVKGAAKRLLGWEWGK
In short: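 Each receptor–molecule pair is labelled responsive or non-responsive (inactive) according to whether the original authors judged the measured signal statistically different from baseline. The data were taken from the main text and supplementary material of published papers and checked for typos and inconsistencies. Assay methods differed by source, with transient luciferase assays in mammalian cell lines being common.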

Odorant receptor agonist call, inactive:
CCCCCCOC(C)=O, CC12CCC(CC1=O)C2(C)C (stereo not given), COc1cc(C(=O)O)ccc1O, CC(=O)Oc1ccccc1, O=C1CCOc2ccccc21, CCOC(=O)C(C)C, O=C(c1ccccc1)c1ccccc1, CCCCCCCCC(=O)O, CCCCCOC(=O)CCCCC, CCCCCCCCS, CCCCC(=O)CC, CC(C)=CCCC(C)CCO (stereo not given), CCCCCC(=O)CC, CCCC(=O)C(C)=O, CCCCCCCCCC(=O)[O-].[H+], CCCCCCC(C)=O, CCCCOC=O, C=CCOC(=O)CCCCCC, O=C1Cc2ccccc2O1, CCCCCC1=C(C)CCC1=O, CCCC(C)=O, CC(=O)OCC=C(C)C, CCCCCO, CCC(=O)O, CCCCC(=O)O, CCCCCCC(=O)[O-].[H+], CCC(C(=O)O)c1ccccc1 (stereo not given)

Odorant receptor agonist call, active:
CCCCCCCCCO, CCCCCCCCCCO, CCCCCCCO
